ChEMBL document CHEMBL1255444, “In vitro antibacterial activities of JNJ-Q2, a new broad-spectrum fluoroquinolone” (Antimicrob Agents Chemother, 2010)

Assays:
Assay type in all cases: functional
Staphylococcus aureus [1] = test: Antibacterial activity against Staphylococcus aureus […] by broth microdilution method
Summary of the method: (§1)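 CLSI M07-A7 broth microdilution MIC. Medium was cation-adjusted Mueller-Hinton broth. For S. pneumoniae it was Mueller-Hinton supplemented with 5% lysed horse blood. CLSI quality-control strains were included as appropriate.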

Staphylococcus aureus [2] = test: Antibacterial activity against methicillin-resistant Staphylococcus aureus isolate OC17042 harboring gyrA S84L/G106D, parC S80F and parE D732N mutant gene by broth microdilution method; summary of the method: as §1
Haemophilus influenzae = test: Antibacterial activity against Haemophilus influenzae by broth microdilution method
Summary of the method: (§2)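 MICs by CLSI M07-A7 broth microdilution in cation-adjusted Mueller-Hinton medium. For S. pneumoniae the medium was supplemented with 5% lysed horse blood. CLSI quality control strains were run alongside as appropriate.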

Streptococcus pneumoniae [3] = test: Antibacterial activity against Streptococcus pneumoniae OC6755 harboring gyrA S81F and parC S79Y mutant gene by agar dilution method
Summary of the method: (§3)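 MICs for the resistance-selection studies were determined by CLSI agar dilution on Mueller-Hinton medium. For S. pneumoniae the medium was supplemented with 5% lysed horse blood. For MRSA fluctuation-assay strains an arithmetic agar dilution scheme was used for a more precise MIC.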

Klebsiella aerogenes = test: Antibacterial activity against Enterobacter aerogenes by broth microdilution method; summary of the method: as §2
Enterococcus faecium = test: Antibacterial activity against Enterococcus faecium by broth microdilution method; summary of the method: as §2
Streptococcus pneumoniae [4] = test: Antibacterial activity against Streptococcus pneumoniae isolate OC7368 by broth microdilution method; summary of the method: as §1
Pseudomonas aeruginosa = test: Antibacterial activity against Pseudomonas aeruginosa ATCC 27853 by broth microdilution method; summary of the method: as §2
Streptococcus pneumoniae [5] = test: Antibacterial activity against Streptococcus pneumoniae isolate OC7348 by broth microdilution method; summary of the method: as §1
Citrobacter freundii = test: Antibacterial activity against Citrobacter freundii by broth microdilution method; summary of the method: as §2
Streptococcus pneumoniae [6] = test: Antibacterial activity against Streptococcus pneumoniae OC7452 harboring parC S79Y mutant gene by agar dilution method; summary of the method: as §3
Serratia marcescens = test: Antibacterial activity against Serratia marcescens by broth microdilution method; summary of the method: as §2
Streptococcus pneumoniae [7] = test: Antibacterial activity against Streptococcus pneumoniae isolate OC6610 by broth microdilution method; summary of the method: as §1
Streptococcus pneumoniae [8] = test: Antibacterial activity against Streptococcus pneumoniae isolate OC6585 by broth microdilution method; summary of the method: as §1
Streptococcus pneumoniae [9] = test: Antibacterial activity against Streptococcus pneumoniae isolate OC6608 by broth microdilution method; summary of the method: as §1
Streptococcus pneumoniae [10] = test: Antibacterial activity against Streptococcus pneumoniae isolate OC7376 by broth microdilution method; summary of the method: as §1
Streptococcus pneumoniae [11] = test: Antibacterial activity against Streptococcus pneumoniae isolate OC5462 by broth microdilution method; summary of the method: as §1
Staphylococcus aureus [12] = test: Antibacterial activity against methicillin-resistant Staphylococcus aureus isolate OC11521 harboring gyrA S84L/S85P, parC E84G mutant gene by broth microdilution method; summary of the method: as §1
Streptococcus pneumoniae [13] = test: Antibacterial activity against Streptococcus pneumoniae isolate OC6790 by broth microdilution method; summary of the method: as §1
Staphylococcus aureus [14] = test: Antibacterial activity against methicillin-resistant Staphylococcus aureus isolate OC11696 by broth microdilution method; summary of the method: as §1
Staphylococcus aureus [15] = test: Antibacterial activity against methicillin-resistant Staphylococcus aureus isolate OC12501 by broth microdilution method; summary of the method: as §1
[16] = tested on: Staphylococcus epidermidis; test: Antibacterial activity against methicillin-, ciprofloxacin-resistant Staphylococcus epidermidis by broth microdilution method
Streptococcus agalactiae = test: Antibacterial activity against Streptococcus agalactiae by broth microdilution method; summary of the method: as §2
Moraxella catarrhalis = test: Antibacterial activity against Moraxella catarrhalis by broth microdilution method; summary of the method: as §2
Staphylococcus aureus [17] = test: Antibacterial activity against methicillin-resistant Staphylococcus aureus isolate OC2838 by broth microdilution method; summary of the method: as §1
Streptococcus pneumoniae [18] = test: Antibacterial activity against Streptococcus pneumoniae R6 by agar dilution method; summary of the method: as §3
Staphylococcus aureus [19] = test: Antibacterial activity against methicillin-resistant Staphylococcus aureus by broth microdilution method; summary of the method: as §1
Providencia stuartii = test: Antibacterial activity against Providencia stuartii by broth microdilution method; summary of the method: as §2
Staphylococcus aureus [20] = test: Antibacterial activity against methicillin-resistant Staphylococcus aureus isolate OC4222 harboring gyrA S84L and parC S80F mutant gene by broth microdilution method; summary of the method: as §1
Proteus mirabilis = test: Antibacterial activity against Proteus mirabilis by broth microdilution method; summary of the method: as §2
Staphylococcus aureus [21] = test: Antibacterial activity against methicillin-resistant Staphylococcus aureus isolate OC11223 by broth microdilution method; summary of the method: as §1
Streptococcus pneumoniae [22] = test: Antibacterial activity against Streptococcus pneumoniae isolate OC7189 by broth microdilution method; summary of the method: as §1
Staphylococcus aureus [23] = test: Antibacterial activity against methicillin-susceptible Staphylococcus aureus by broth microdilution method
Staphylococcus aureus [24] = test: Antibacterial activity against methicillin-, ciprofloxacin-resistant Staphylococcus aureus by broth microdilution method; summary of the method: as §1
[25] = Antibacterial activity against Streptococcus sp. group C by broth microdilution method
Summary of the method: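 MICs by broth microdilution following CLSI M07-A7 in cation-adjusted Mueller-Hinton medium, using isolates from the J&JPRD culture collection. CLSI quality control strains were included as appropriate.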

Escherichia coli = test: Antibacterial activity against ciprofloxacin-resistant Escherichia coli by broth microdilution method; summary of the method: as §1
Streptococcus pyogenes = test: Antibacterial activity against Streptococcus pyogenes by broth microdilution method; summary of the method: as §2
Enterococcus faecalis = test: Antibacterial activity against Enterococcus faecalis ATCC 29212 by broth microdilution method; summary of the method: as §2
Streptococcus pneumoniae [26] = test: Antibacterial activity against Streptococcus pneumoniae OC7453 harboring gyrA S81F mutant gene by agar dilution method; summary of the method: as §3
[27] = tested on: Staphylococcus epidermidis; test: Antibacterial activity against methicillin-susceptible Staphylococcus epidermidis by broth microdilution method
Streptococcus pneumoniae [28] = test: Antibacterial activity against Streptococcus pneumoniae ATCC 49619 by broth microdilution method; summary of the method: as §2
[29] = tested on: Staphylococcus epidermidis; test: Antibacterial activity against methicillin-resistant Staphylococcus epidermidis by broth microdilution method
Staphylococcus aureus [30] = test: Antibacterial activity against methicillin-resistant Staphylococcus aureus isolate OC8530 harboring gyrA S84L and parC I143V mutant gene by broth microdilution method
Summary of the method: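 CLSI M07-A7 broth microdilution MIC in cation-adjusted Mueller-Hinton medium. For S. pneumoniae the medium was supplemented with 5% lysed horse blood. CLSI quality-control strains were included as appropriate.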

COc1c(N2C[C@@H]3CCCN[C@@H]3C2)c(F)cc2c(=O)c(C(=O)O)cn(C3CC3)c12 [MOXIFLOXACIN]
64 µg/mL: MIC90 (Providencia stuartii)
0.12 µg/mL: MIC50 (Klebsiella aerogenes) | MIC (Streptococcus pneumoniae [18]) | MIC50 [25] | MIC (Streptococcus pyogenes) | MIC50 (Streptococcus pyogenes)
0.06 µg/mL: MIC (Moraxella catarrhalis) | MIC50 (Moraxella catarrhalis) | MIC90 (Moraxella catarrhalis) | MIC (Staphylococcus aureus [21]) | MIC (Staphylococcus aureus [23]) | MIC50 (Staphylococcus aureus [23]) | MIC50 [27]
1 µg/mL: MIC90 (Serratia marcescens) | MIC (Streptococcus pneumoniae [11]) | MIC (Staphylococcus aureus [14]) | MIC (Staphylococcus aureus [15])
0.25 µg/mL: MIC90 (Klebsiella aerogenes) | MIC (Streptococcus pneumoniae [6]) | MIC50 (Streptococcus agalactiae) | MIC90 (Streptococcus agalactiae) | MIC (Streptococcus pneumoniae [22]) | MIC90 [25] | MIC90 (Streptococcus pyogenes) | MIC (Enterococcus faecalis) | MIC50 (Enterococcus faecalis) | MIC50 (Streptococcus pneumoniae [28])
8 µg/mL: MIC90 (Staphylococcus aureus [1]) | MIC (Staphylococcus aureus [2]) | MIC (Streptococcus pneumoniae [3]) | MIC (Streptococcus pneumoniae [5]) | MIC (Streptococcus pneumoniae [8]) | MIC90 (Staphylococcus aureus [19]) | MIC90 (Staphylococcus aureus [24])
> 16 µg/mL: MIC90 (Enterococcus faecium)
4 µg/mL: MIC50 (Enterococcus faecium) | MIC (Streptococcus pneumoniae [4]) | MIC90 (Pseudomonas aeruginosa) | MIC (Streptococcus pneumoniae [13]) | MIC90 [16] | MIC (Staphylococcus aureus [17]) | MIC50 (Staphylococcus aureus [24]) | MIC90 (Streptococcus pneumoniae [28]) | MIC90 [29]
0.015 µg/mL: MIC50 (Haemophilus influenzae)
32 µg/mL: MIC (Staphylococcus aureus [12]) | MIC50 (Providencia stuartii) | MIC50 (Escherichia coli)
128 µg/mL: MIC90 (Escherichia coli)
0.03 µg/mL: MIC90 (Haemophilus influenzae)
0.5 µg/mL: MIC50 (Serratia marcescens) | MIC50 (Proteus mirabilis) | MIC90 (Proteus mirabilis) | MIC (Streptococcus pneumoniae [26])
> 8 µg/mL: MIC90 (Citrobacter freundii)
16 µg/mL: MIC (Streptococcus pneumoniae [7]) | MIC90 (Enterococcus faecalis)
2 µg/mL: MIC50 (Staphylococcus aureus [1]) | MIC50 (Pseudomonas aeruginosa) | MIC50 (Citrobacter freundii) | MIC (Streptococcus pneumoniae [9]) | MIC (Streptococcus pneumoniae [10]) | MIC50 [16] | MIC50 (Staphylococcus aureus [19]) | MIC (Staphylococcus aureus [20]) | MIC50 [29] | MIC (Staphylococcus aureus [30])
